Test results as given in article PMC4351919 (Journal of biological inorganic chemistry : JBIC : a …, 2014).

What was measured:
[1] = cited from earlier work
[2] = Determination of aqueous solubility; type: physicochemical; conditions: Milli-Q water, room temperature
Summary of the method: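 Modified OECD method. Saturated solutions made in Milli-Q water at room temperature with repeated ultrasonication. Undissolved material removed through a 0.45 μm filter. Filtrate diluted in 1 % HNO3, and platinum quantified by ICP-MS (RF 1500 W, 194Pt/195Pt monitored, Re internal isotope, 10 replicates) to calculate solubility.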

A549 = conditions: read-out: IC50 (A549); MTT assay, 96 h exposure; cited from earlier work
[3] = SEC-ICP-MS study in mice serum after single dose oral administration; type: in vivo; conditions: serum 2 h after single oral dose
Summary of the method: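 Balb/c mice dosed orally once at 40 mg/kg (water, 1 % DMSO). Under anesthesia at 2 h, blood taken by heart puncture; serum isolated (3000 rpm, 10 min, twice), stored at −20 °C, then diluted in PBS. SEC on Superdex 200 (10–600 kDa), 100 mmol/l ammonium acetate pH 7.4, 0.7 ml/min, with online ICP-MS Pt trace. References: compounds in PBS, fresh or after 1 and 24 h at 37 °C.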

[4] = Tissue distribution of platinum after single dose oral administration; type: in vivo, Balb/c mice; conditions: 2 h after single oral dose 40 mg/kg, mice
CH1 = conditions: read-out: IC50 (CH1); MTT assay, 96 h exposure; cited from earlier work
SW480 = conditions: read-out: IC50 (SW480); MTT assay, 96 h exposure; cited from earlier work
[5] = tested on: murine colon cancer cell model CT-26; test: Cytotoxicity assay; type: cell-based; conditions: MTT assay, 72 h exposure; for IC50: read-out: IC50 mean ± SD, CT-26
Summary of the method: (§1)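 Cells (L1210 in RPMI 1640; CT-26 in DMEM/F12; both with 10 % FCS, 37 °C, 5 % CO2) seeded at 2 × 10^3/well and allowed 24 h recovery. 10 mM DMSO stocks serially diluted in medium; final DMSO ≤0.5 %. After 72 h exposure, viability read by MTT (EZ4U). IC50 reported as mean ± SD of at least three independent experiments.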

[6] = Lipophilicity as chromatographic retention factor log kw; type: physicochemical; conditions: RP-HPLC, extrapolated to 0 % MeOH
Summary of the method: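 RP-HPLC on a C18 column (4.6 × 250 mm, 5 μm) at 25 °C, 1 ml/min, isocratic 0.1 % TFA(aq)/MeOH, UV 210 nm, with uracil for dead time t0. Each compound run in triplicate at ≥3 MeOH compositions; k = (tR − t0)/t0. log kw obtained by linear extrapolation of log k versus %MeOH to 0 % MeOH.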

[7] = 15 min after oral application, clinical trials; cited from earlier work
[8] = tested on: murine leukemia model L1210; test: Cytotoxicity assay; type: cell-based; conditions: read-out: IC50 mean ± SD, L1210; MTT assay, 72 h exposure
Summary of the method: as §1

[9] = Lipophilicity as n-octanol/water partition coefficient; type: physicochemical; conditions: shake flask
Summary of the method: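 Modified OECD shake-flask method. Compound dissolved in water pre-saturated with 1-octanol, and aqueous Pt measured by ICP-MS after dilution in 1 % HNO3. Solution then mixed 1:1 with water-saturated 1-octanol and shaken 1 h. After phase separation, aqueous Pt re-measured; octanol content taken as the loss from the stock to give log Po/w.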

[10] = type: in vivo, Balb/c mice; conditions: CT-26-bearing mice
CT-26 cells = test: Anticancer activity against CT-26 cells in vivo; set-up: species or system Balb/c mice; conditions: CT-26-bearing mice, i.p. days 4, 7, 11, 14; 8.5 mg/kg for 1, 10 mg/kg for 2
Summary of the method: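 CT-26 cells (5 × 10^5) injected s.c. into right flank of female Balb/c mice. Test compound given i.p. as freshly prepared aqueous solution on days 4, 7, 11 and 14. Daily distress checks. Tumor size measured regularly by caliper; volume = length × width²/2. Mice sacrificed at day 15, 24 h after last dose.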

| Compound | Aqueous solubility [2] [µg/mL] | IC50 (A549) [nM] | Percentage of platinum amount found in serum relative to the administered platinum dose [4] | IC50 (CH1) [nM] | IC50 (SW480) [nM] | IC50 [5] [nM] | Lipophilicity (log kw) [6] | IC50 [8] [nM] | Lipophilicity (log Po/w) [9] | Platinum level in serum [4] | also measured |
| --- | --- | --- | --- | --- | --- | --- | --- | --- | --- | --- | --- |
| N.N.O=C([O-])C1(C(=O)[O-])CCC1.[Pt+2] [carboplatin] | – | – | – | – | – | – | – | – | – | – | Injected dose recovered in urine [1]: ~90% |
| CC(=O)[O][Pt]([NH2])([Cl])([Cl])([NH]C1CCCCC1)[O]C(C)=O [Satraplatin, (OC-6-43)-bis(acetato)amminedichlorido(cyclohexylamine)platinum(IV), reference compound] | 100 ± 10 | 6400 ± 400 | ~ 4 % Pt | 100 ± 20 | 1500 ± 100 | 2900 ± 300 | 1.49 ± 0.03 | 2500 ± 200 | 0.23 ± 0.01 | – | Presence of intact parent drug in serum [3]: absence of intact satraplatin; Times lower platinum concentrations in the investigated tissues than compound 1 [4]: 2-3 times; Fold more active than 1 in CT-26 cells [5]: ~ 2 fold; Parent drug in patients' plasma ultrafiltrate [7]: no parent drug was detected |
| [NH2][Pt]1([NH2])([O]C(=O)CCC(=O)NC2CCCC2)([O]C(=O)CCC(=O)NC2CCCC2)[O]C(=O)C2(CCC2)C(=O)[O]1 [Compound 2, (OC-6-33)-diammine(cyclobutane-1,1-dicarboxylato)bis((4-cyclopentylamino)-4-oxobutanoato)platinum(IV)] | 10200 ± 40 | > 500000 | ~ 1.5 % Pt | 15000 ± 5000 | > 500000 | > 50000 | 2.99 ± 0.06 | > 50000 | 0.77 ± 0.06 | ~ 0.15 μg/ml | Free intact platinum(IV) complex in serum [3]: ~ 5%; Platinum accumulation in all organ samples [4]: less than 0.5 μg/g; Platinum in liver, kidney and serum after i.p. versus oral administration ([10]; 10 mg/kg i.p. vs 40 mg/kg p.o., multiple dose): tenfold higher; Platinum concentrations in all tissues after oral application ([10]; multiple dose p.o. 40 mg/kg, day 15): < 0.5 µg/g; In vivo anticancer activity (tumor volume), intraperitoneal application (CT-26 cells): inactive |
| CC[NH][Pt]([Cl])([Cl])([NH]CC)([O]C(=O)CCC(=O)OCC)[O]C(=O)CCC(=O)OCC [Compound 1, (OC-6-33)-dichloridobis((4-ethoxy)-4-oxobutanoato)bis(ethylamine)platinum(IV)] | 1940 ± 20 | 1000 ± 400 | ~ 16 % Pt | 61 ± 15 | 300 ± 50 | 5700 ± 200 | 2.87 ± 0.01 | 1500 ± 400 | 0.72 ± 0.03 | ~ 2 μg/ml | Platinum level in blood pellet [4]: ~ 1 μg/g; Platinum level in kidneys [4]: ~ 4 μg/g; Platinum level in liver [4]: ~ 9 μg/g; Platinum level in lungs [4]: ~ 1 μg/g; Increase of platinum level in tumor at the higher oral dose ([10]; 51.7 vs 34.1 mg/kg p.o., multiple dose): up to 30% |
